The target in assay [1] is T1, 5-hydroxytryptamine receptor 2C (Homo sapiens, UniProt P28335).
T1 sequence (P28335 whole entry): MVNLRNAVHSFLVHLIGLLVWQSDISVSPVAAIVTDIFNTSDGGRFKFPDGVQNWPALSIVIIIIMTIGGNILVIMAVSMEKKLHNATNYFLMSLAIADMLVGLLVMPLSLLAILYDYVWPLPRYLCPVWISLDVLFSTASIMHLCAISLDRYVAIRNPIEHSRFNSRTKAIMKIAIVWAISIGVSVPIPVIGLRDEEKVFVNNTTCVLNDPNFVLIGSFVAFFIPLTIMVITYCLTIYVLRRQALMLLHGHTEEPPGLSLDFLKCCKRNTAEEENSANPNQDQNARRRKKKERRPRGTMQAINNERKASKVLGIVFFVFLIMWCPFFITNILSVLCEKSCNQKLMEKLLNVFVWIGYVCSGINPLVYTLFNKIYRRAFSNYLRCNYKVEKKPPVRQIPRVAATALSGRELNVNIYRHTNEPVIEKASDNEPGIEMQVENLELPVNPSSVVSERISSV
Description: Inhibition of 5HT2C (receptor).

The target of the next assay is Histamine H2 receptor (Homo sapiens, UniProt P25021). As to the kind of experiment: Inhibition of histamine H2 receptor.
The target in assay [2] is T2, Growth hormone secretagogue receptor type 1 (Homo sapiens, UniProt Q92847). As to the kind of experiment: Antagonist activity at human GHSR expressed in CHOK1 cells assessed as inhibition of ghrelin-induced intracellular calcium flux by aequorin flash luminescence assay. It counts as functional, cell-based, CHO-K1. The method, boiled down:
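Aequorin flash luminescence in CHO-K1 cells stably co-expressing human ghrelin receptor and aequorin. […] IC50 values are means of three determinations.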
On the technique in general: Calcium flux is commonly read through the fluorescence of an indicator in the cells.

In assay [3] the target is T3, Alpha-2A adrenergic receptor (Homo sapiens, UniProt P08913).
T3 sequence (P08913 whole entry): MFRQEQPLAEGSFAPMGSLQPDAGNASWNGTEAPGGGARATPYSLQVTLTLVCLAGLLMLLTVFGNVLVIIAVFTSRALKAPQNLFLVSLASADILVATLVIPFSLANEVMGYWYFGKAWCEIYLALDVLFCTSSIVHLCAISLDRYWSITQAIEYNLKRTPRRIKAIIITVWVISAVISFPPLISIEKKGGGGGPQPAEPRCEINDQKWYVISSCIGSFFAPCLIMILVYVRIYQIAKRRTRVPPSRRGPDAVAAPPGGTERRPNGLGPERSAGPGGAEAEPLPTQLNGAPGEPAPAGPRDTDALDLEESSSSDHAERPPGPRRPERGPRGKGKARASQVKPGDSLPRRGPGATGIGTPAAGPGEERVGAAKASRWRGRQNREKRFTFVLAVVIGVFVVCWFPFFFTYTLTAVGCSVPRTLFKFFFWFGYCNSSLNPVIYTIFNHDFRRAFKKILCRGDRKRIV
Description: Inhibition of alpha2A adrenergic receptor.

Assay [4] deals with T2, Growth hormone secretagogue receptor type 1. As to the kind of experiment: Agonist activity at human GHSR expressed in CHO cells assessed as increase in ghrelin-induced [3H]IP accumulation at 10 uM after 1 hr by scintillation counting relative to ghrelin. In kind it is functional, cell-based. The method, boiled down: (§1)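 CHO cells stably expressing human or rat GHSR labelled 12 h with 3H-inositol (1 µCi/mL in DMEM), then exposed to ghrelin or compound at 37 °C for 1.0 h. Lysis with 20 mM formic acid, 4 °C, 4 h. Extract taken onto SPA beads, 12 h in the dark, then radioactivity counted. IP accumulation expressed as % of maximal ghrelin response at 10, 1.0 and 0.1 µM.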

In assay [5] the target is Kappa-type opioid receptor (Homo sapiens, UniProt P41145). As to the kind of experiment: Inhibition of kappa opioid receptor.
Kappa-type opioid receptor, sequence (P41145 whole entry): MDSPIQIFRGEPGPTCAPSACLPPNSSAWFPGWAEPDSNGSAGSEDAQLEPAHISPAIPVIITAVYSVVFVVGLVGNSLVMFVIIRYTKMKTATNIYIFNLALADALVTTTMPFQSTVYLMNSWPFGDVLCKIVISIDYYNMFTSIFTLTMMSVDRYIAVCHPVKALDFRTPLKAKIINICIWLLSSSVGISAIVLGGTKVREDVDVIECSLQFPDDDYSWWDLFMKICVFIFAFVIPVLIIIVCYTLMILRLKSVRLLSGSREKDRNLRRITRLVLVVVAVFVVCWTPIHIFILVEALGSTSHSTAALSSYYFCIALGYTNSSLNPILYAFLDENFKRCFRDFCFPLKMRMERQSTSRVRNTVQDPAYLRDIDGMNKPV
In assay [6] the target is 5-hydroxytryptamine receptor 2A (Homo sapiens, UniProt P28223). Description: Inhibition of 5HT2A (receptor).
5-hydroxytryptamine receptor 2A, sequence (P28223 whole entry): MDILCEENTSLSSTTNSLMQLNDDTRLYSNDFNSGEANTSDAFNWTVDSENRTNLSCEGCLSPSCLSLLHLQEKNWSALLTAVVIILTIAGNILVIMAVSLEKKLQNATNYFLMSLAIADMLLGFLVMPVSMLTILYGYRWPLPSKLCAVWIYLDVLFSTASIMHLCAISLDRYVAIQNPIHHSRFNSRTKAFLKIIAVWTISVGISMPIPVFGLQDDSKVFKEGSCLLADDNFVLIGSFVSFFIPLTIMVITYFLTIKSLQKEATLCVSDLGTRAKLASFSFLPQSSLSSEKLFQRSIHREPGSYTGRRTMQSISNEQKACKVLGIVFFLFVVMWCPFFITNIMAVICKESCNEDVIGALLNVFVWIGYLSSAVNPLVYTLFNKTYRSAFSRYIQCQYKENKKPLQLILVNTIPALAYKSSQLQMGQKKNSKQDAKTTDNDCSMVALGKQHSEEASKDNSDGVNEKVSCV
A short description of assay [7]: Induction of growth hormone release from Sprague-Dawley rat pituitary cells at 1 uM after 20 mins by RIA assay relative to ghrelin. In kind it is functional, Pituitary gland cell. The gist of the method:
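Pituitary cells from 6–8-week-old male SD rats plated on poly-D-lysine and cultured 3 days at 37 °C. Washed with DMEM assay buffer (20 mM Hepes, 0.3% BSA) and held 5 min at 37 °C. Treated with rat ghrelin or compound for 20 min, then GH release measured as % of maximal ghrelin response. Means of three determinations.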

The target in assay [8] is Sodium-dependent dopamine transporter (Homo sapiens, UniProt Q01959). As to the kind of experiment: Inhibition of DAT.
Sodium-dependent dopamine transporter, sequence (Q01959 whole entry): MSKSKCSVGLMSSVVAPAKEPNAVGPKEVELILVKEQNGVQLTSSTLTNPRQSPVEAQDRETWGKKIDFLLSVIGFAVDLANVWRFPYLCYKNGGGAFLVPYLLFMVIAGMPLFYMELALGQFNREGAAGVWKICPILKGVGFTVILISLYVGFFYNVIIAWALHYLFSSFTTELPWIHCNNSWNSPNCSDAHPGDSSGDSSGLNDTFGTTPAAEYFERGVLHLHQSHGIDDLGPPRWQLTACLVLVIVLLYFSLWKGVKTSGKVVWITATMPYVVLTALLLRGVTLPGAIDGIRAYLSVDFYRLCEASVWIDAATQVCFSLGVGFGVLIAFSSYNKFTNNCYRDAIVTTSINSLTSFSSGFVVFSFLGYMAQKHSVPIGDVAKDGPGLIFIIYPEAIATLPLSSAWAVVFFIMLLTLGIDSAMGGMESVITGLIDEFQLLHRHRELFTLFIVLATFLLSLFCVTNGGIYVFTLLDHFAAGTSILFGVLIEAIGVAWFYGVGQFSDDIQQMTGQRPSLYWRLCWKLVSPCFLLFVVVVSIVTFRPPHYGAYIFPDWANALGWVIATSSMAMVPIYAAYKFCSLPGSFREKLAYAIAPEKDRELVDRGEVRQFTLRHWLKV
Assay [9] addresses Muscarinic acetylcholine receptor M3 (Homo sapiens, UniProt P20309). As to the kind of experiment: Inhibition of muscarinic M3 receptor.
Assay [10] addresses Growth hormone secretagogue receptor type 1 (Rattus norvegicus) (UniProt O08725). As to the kind of experiment: Agonist activity at rat GHSR expressed in CHO cells assessed as increase in ghrelin-induced [3H]IP accumulation at 10 uM after 1 hr by scintillation counting relative to ghrelin. It counts as functional, cell-based. The gist of the method: as §1
A further assay concerns the target D(3) dopamine receptor (Homo sapiens, UniProt P35462). As to the kind of experiment: Inhibition of dopamine D3 receptor.
The next assay concerns the target Mu-type opioid receptor (Homo sapiens, UniProt P35372). Description: Inhibition of mu opioid receptor.
For assay [11], the target named is Sodium-dependent noradrenaline transporter (Homo sapiens, UniProt P23975). Description: Inhibition of NET.
Sodium-dependent noradrenaline transporter, sequence (P23975 whole entry): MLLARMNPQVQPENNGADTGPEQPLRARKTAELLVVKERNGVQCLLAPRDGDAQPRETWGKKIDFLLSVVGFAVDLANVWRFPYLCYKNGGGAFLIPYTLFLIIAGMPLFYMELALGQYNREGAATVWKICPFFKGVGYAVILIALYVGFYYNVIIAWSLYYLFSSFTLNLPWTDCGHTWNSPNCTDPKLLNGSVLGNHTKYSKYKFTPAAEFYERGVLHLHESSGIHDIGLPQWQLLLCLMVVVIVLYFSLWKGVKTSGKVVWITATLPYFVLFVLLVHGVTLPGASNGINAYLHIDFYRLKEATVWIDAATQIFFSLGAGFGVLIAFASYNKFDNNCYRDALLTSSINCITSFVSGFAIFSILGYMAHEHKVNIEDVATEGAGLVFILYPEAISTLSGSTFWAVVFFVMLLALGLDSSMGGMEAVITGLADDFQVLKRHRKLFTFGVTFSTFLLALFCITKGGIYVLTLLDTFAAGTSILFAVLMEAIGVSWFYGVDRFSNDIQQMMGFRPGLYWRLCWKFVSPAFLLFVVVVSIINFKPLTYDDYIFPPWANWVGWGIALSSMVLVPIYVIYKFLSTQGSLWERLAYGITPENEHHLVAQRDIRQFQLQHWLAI
Assay [12] addresses Sodium-dependent serotonin transporter (Homo sapiens, UniProt P31645). Description: Inhibition of SERT.
In another assay the target is D(2) dopamine receptor (Homo sapiens, UniProt P14416). Description: Inhibition of dopamine D2 receptor.
The target in assay [13] is Growth hormone secretagogue receptor type 1 (Rattus norvegicus) (UniProt O08725). Description: Agonist activity at rat GHSR expressed in CHO cells assessed as increase in ghrelin-induced [3H]IP accumulation at 0.1 uM after 1 hr by scintillation counting relative to ghrelin. It counts as functional, cell-based. The method, boiled down:
as §1

Assay [14] has the same target. As to the kind of experiment: Agonist activity at rat GHSR expressed in CHO cells assessed as increase in ghrelin-induced [3H]IP accumulation at 1 uM after 1 hr by scintillation counting relative to ghrelin. In kind it is functional, cell-based. The method, boiled down: as §1
Assay [15] has the same target. Description: Inhibition of rat GHSR expressed in CHOK1 cells assessed as inhibition of ghrelin-induced intracellular calcium flux by aequorin flash luminescence assay. In kind it is functional, cell-based. Particulars: CHO-K1.

The structures appear in SMILES notation.

Usually Ki stands for the equilibrium dissociation constant of an inhibitor or competing ligand from its target. A low value points to tighter binding. Broadly, the IC50 is the concentration that gives 50% inhibition.

Mu-type opioid receptor, sequence (P35372 whole entry): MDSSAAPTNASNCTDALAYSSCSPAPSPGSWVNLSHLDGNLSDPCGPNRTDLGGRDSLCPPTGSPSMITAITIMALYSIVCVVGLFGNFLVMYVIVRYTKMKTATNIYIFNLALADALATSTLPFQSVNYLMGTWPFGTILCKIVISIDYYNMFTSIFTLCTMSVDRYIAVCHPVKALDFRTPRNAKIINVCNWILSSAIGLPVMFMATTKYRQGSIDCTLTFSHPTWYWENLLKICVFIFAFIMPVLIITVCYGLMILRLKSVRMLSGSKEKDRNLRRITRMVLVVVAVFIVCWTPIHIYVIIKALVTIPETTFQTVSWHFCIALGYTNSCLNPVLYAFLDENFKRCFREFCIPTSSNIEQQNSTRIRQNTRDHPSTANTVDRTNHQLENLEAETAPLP
Growth hormone secretagogue receptor type 1 (Rattus norvegicus), sequence (O08725 whole entry): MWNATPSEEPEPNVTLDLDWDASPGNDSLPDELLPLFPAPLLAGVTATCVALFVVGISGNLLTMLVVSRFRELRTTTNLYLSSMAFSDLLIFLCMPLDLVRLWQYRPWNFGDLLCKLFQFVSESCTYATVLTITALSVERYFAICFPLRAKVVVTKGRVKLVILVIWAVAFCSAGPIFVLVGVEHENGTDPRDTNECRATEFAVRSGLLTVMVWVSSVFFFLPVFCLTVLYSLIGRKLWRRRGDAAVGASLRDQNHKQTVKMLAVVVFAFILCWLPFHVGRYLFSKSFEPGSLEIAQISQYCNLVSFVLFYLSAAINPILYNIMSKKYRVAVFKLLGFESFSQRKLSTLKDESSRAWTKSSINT
Sodium-dependent serotonin transporter, sequence (P31645 whole entry): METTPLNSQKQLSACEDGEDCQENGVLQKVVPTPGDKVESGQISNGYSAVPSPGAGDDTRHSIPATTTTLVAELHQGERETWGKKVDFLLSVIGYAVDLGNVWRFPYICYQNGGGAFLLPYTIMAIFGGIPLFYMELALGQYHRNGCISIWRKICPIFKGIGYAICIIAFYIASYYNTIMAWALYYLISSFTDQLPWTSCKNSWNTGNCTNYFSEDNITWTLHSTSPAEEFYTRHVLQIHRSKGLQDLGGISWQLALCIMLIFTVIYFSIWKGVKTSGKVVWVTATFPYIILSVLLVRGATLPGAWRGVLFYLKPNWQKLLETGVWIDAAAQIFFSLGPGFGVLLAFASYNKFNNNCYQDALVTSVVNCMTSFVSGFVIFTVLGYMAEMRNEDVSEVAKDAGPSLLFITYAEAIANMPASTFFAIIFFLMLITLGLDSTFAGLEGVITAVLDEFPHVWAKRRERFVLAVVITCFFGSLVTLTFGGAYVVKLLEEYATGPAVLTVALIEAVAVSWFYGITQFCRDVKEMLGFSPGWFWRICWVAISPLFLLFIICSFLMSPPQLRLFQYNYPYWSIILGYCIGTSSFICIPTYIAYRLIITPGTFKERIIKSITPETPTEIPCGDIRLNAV
T2 sequence (Q92847 whole entry): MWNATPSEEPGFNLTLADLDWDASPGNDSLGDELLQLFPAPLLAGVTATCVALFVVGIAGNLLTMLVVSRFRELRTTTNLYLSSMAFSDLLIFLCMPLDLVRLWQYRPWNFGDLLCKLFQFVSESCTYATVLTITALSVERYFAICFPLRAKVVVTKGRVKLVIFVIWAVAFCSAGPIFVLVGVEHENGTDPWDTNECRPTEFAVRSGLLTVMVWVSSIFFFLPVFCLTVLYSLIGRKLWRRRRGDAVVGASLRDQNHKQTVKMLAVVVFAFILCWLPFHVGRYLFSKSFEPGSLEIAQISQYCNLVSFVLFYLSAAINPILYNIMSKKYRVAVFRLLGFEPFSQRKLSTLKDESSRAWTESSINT
D(3) dopamine receptor, sequence (P35462 whole entry): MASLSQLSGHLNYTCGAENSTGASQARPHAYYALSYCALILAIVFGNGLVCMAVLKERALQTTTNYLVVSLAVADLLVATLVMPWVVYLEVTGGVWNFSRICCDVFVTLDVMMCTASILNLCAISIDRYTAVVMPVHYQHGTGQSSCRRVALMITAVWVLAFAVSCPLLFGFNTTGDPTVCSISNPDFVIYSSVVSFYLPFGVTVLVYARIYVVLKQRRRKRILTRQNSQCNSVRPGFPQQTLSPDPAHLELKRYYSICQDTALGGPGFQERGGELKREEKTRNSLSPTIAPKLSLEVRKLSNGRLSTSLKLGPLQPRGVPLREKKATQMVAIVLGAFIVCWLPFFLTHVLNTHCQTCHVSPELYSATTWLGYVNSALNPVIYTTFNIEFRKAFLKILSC
Muscarinic acetylcholine receptor M3, sequence (P20309 whole entry): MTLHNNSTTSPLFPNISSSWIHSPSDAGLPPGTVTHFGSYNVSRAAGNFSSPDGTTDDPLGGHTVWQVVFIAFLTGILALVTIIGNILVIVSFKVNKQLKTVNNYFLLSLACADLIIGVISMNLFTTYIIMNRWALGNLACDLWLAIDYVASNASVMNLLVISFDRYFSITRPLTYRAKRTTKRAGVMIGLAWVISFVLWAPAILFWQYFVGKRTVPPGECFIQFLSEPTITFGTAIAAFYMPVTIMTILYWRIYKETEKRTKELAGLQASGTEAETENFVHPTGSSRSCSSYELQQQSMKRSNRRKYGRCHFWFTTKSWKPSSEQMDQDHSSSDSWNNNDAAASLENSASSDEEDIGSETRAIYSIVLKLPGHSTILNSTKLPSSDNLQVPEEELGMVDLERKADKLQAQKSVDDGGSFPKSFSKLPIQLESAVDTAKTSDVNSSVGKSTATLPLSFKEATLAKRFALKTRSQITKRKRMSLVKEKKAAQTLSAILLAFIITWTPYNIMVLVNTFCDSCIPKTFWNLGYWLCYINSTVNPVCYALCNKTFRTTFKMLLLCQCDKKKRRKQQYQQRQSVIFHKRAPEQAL

Take `C[C@H]1CN(C(=O)c2ccc(-c3ccccc3C(F)(F)F)cc2)CCN1C(=O)c1ccc2cc[nH]c2c1`: the Ki (in [1]; at Histamine H2 receptor; in assay [3]; in [5]; in [6]; in [8]) was more than 10 µM in each case. For the same compound, the Ki (in assay [9]; on D(3) dopamine receptor; at Mu-type opioid receptor; in [11]; in assay [12]; on D(2) dopamine receptor) was more than 10 µM each time. The 50% inhibitory concentration (IC50) in assay [2] is 0.0041 µM. The Activity in assay [4] is 24%; in [7], 21%; in assay [10], 28%.

As for `COc1ccc(-c2ccc(C(=O)N3CCN(C(=O)c4ccc5cc[nH]c5c4)[C@@H](C)C3)cc2)cc1`, the inhibitory constant (Ki) (in assay [1]; at Histamine H2 receptor; in assay [3]; in assay [5]; in assay [6]; in assay [8]) was more than 10 µM each time. Further, the inhibition constant (Ki) (in assay [9]; at D(3) dopamine receptor; at Mu-type opioid receptor; in assay [11]; in [12]; at D(2) dopamine receptor) was more than 10 µM throughout. For the same compound, in assay [2], the IC50 was determined as 0.007 µM. Moreover, the Activity in assay [4] came out at 33%; in assay [10] it was 34%.

As for `C[C@H]1CN(C(=O)c2ccc(-c3ccccc3)cc2)CCN1C(=O)c1ccc2cc[nH]c2c1`, the inhibition constant Ki (in [1]; at Histamine H2 receptor; in assay [3]; in [5]; in assay [6]; in assay [8]) was more than 10 µM throughout. For the same compound, the inhibitory constant (Ki) (in [9]; on D(3) dopamine receptor; on Mu-type opioid receptor; in assay [11]; in assay [12]; at D(2) dopamine receptor) was more than 10 µM in each case. Also, the IC50 in [2] is 0.006 µM. Moreover, the Activity in assay [4] was found to be 29%; in assay [10], 26%.

In the case of `O=C(c1ccc(-c2ccccc2)cc1)N1CCN(C(=O)c2ccc3cc[nH]c3c2)CC1`, the inhibition constant Ki (in assay [1]; at Histamine H2 receptor; in assay [3]; in [5]; in assay [6]; in assay [8]) was more than 10 µM each time. The Ki (in assay [9]; on D(3) dopamine receptor; on Mu-type opioid receptor; in assay [11]; in [12]; on D(2) dopamine receptor) was more than 10 µM in each case. The IC50 in [2] amounted to 0.1 µM. Further, the Activity in [4] came to 18%; in assay [10] it was 14%; in assay [13], 24%; in assay [14] it was 14%.

Regarding `Cc1ccccc1-c1ccc(C(=O)N2CCN(C(=O)c3ccc4cc[nH]c4c3)[C@@H](C)C2)cc1`, the inhibition constant (Ki) (in assay [1]; on Histamine H2 receptor; in [3]; in assay [5]; in assay [6]; in assay [8]) was more than 10 µM in each case. The Ki (in [9]; at D(3) dopamine receptor; on Mu-type opioid receptor; in assay [11]; in assay [12]; on D(2) dopamine receptor) was more than 10 µM throughout. Further, the IC50 in [2] worked out at 0.0029 µM. Further, the Activity in [4] came out at 32%; in assay [7], 18%; in assay [10], 31%.

For `C[C@H]1CN(C(=O)c2ccc(-c3ccncc3F)c(F)c2)CCN1C(=O)c1ccc2cc[nH]c2c1`, the results for the half-inhibitory concentration (IC50) in [15] and in [2] were 0.045 µM and 0.042 µM, respectively. Further, in [10], the Activity was -1%.

For the compound `C[C@H]1CN(C(=O)c2ccc(-c3ccccc3Cl)cc2)CCN1C(=O)c1ccc2cc[nH]c2c1`, the Ki (in assay [1]; at Histamine H2 receptor; in assay [3]; in assay [5]; in assay [6]; in assay [8]) was more than 10 µM throughout. Also, the inhibitory constant (Ki) (in [9]; on D(3) dopamine receptor; on Mu-type opioid receptor; in assay [11]; in assay [12]; on D(2) dopamine receptor) was more than 10 µM each time. In assay [2], the 50% inhibitory concentration (IC50) came out at 0.0021 µM. Further, the Activity in [4] stood at 35%; in [7] it was 24%; in [10], 32%.

In the case of `COc1cccc(-c2ccc(C(=O)N3CCN(C(=O)c4ccc5cc[nH]c5c4)[C@@H](C)C3)cc2)c1`, the inhibitory constant (Ki) (in assay [1]; on Histamine H2 receptor; in assay [3]; in assay [5]; in assay [6]; in [8]) was more than 10 µM throughout. In addition, the Ki (in assay [9]; at D(3) dopamine receptor; at Mu-type opioid receptor; in assay [11]; in assay [12]; on D(2) dopamine receptor) was more than 10 µM each time. In addition, the half-inhibitory concentration (IC50) in [2] worked out at 0.012 µM. Further, the values for the Activity in assay [4], in [7] and in [10] were 45%, 40% and 46%, respectively.

For the compound `C[C@H]1CN(C(=O)c2ccc(-c3ccncc3F)cc2)CCN1C(=O)c1ccc2cc[nH]c2c1`, the IC50 came out at 0.049 µM in assay [15] and 0.031 µM in assay [2]. The Activity in assay [10] was -2%.

(Values after ChEMBL document CHEMBL1154934, “Identification of piperazine-bisamide GHSR antagonists for the treatment of obesity” (Bioorg Med Chem Lett, 2010).)
